ChEMBL document CHEMBL3580574, “Design, Synthesis, and Biological Evaluation of Hexacyclic Tetracyclines as Potent, Broad Spectrum Antibacterial Agents” (J Med Chem, 2015)
Converted amounts (≈) assume the structure as drawn.

Experiments:
Assay type in all cases: functional
Burkholderia cenocepacia = experiment: Antibacterial activity against Burkholderia cenocepacia 240 assessed as bacterial growth inhibition by susceptibility testing assay; conditions: Burkholderia cenocepacia, 240; read-out: MIC
Summary of the method: (§1)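 Medium supplemented with lysed horse blood where appropriate. Compound stocks prepared and serially diluted in sterile deionized water. Runs were accepted against QC ranges for comparator antibiotics and ATCC QC strains.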

Pseudomonas aeruginosa = experiment: Antibacterial activity against Pseudomonas aeruginosa 555 BAA-47 assessed as bacterial growth inhibition by susceptibility testing assay; conditions: Pseudomonas aeruginosa, 555 BAA-47; read-out: MIC
Summary of the method: as §1, with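 “Broth microdilution MIC per CLSI in cation-adjusted Mueller Hinton broth, made fresh and held at 4 °C before testing. Medium” for “Medium”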

Enterococcus faecalis = experiment: Antibacterial activity against tet(M) tetracycline-resistant Enterococcus faecalis 327 assessed as bacterial growth inhibition by susceptibility testing assay; conditions: Enterococcus faecalis, 327; read-out: MIC
Summary of the method: (§2)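 Broth microdilution MIC per CLSI in 96-well plates; compound stocks prepared and serially diluted in sterile deionized water; cation-adjusted Mueller Hinton broth prepared fresh and held at 4 °C before testing, supplemented with lysed horse blood as appropriate; runs accepted when comparator antibiotics fell within QC ranges for appropriate ATCC quality control strains.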

Escherichia coli [1] = experiment: Antibacterial activity against Escherichia coli 107 ATCC 25922 assessed as bacterial growth inhibition by susceptibility testing assay; conditions: Escherichia coli, 107 ATCC 25922; read-out: MIC
Summary of the method: as §1, with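 “Broth microdilution MIC per CLSI in cation-adjusted Mueller Hinton broth, made fresh and held at 4 °C before testing. Medium” for “Medium”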

Enterobacter cloacae = experiment: Antibacterial activity against tet(A) tetracycline-resistant Enterobacter cloacae 603 assessed as bacterial growth inhibition by susceptibility testing assay; conditions: Enterobacter cloacae, 603; read-out: MIC; summary of the method: as §2
Klebsiella pneumoniae = experiment: Antibacterial activity against Klebsiella pneumoniae 457 harboring CTX-M-15 gene assessed as bacterial growth inhibition by susceptibility testing assay; conditions: Klebsiella pneumoniae, 457; read-out: MIC; summary of the method: as §2
Acinetobacter baumannii = experiment: Antibacterial activity against tet(B) tetracycline-resistant Acinetobacter baumannii 250 assessed as bacterial growth inhibition by susceptibility testing assay; conditions: Acinetobacter baumannii, 250; read-out: MIC; summary of the method: as §2
Staphylococcus aureus [2] = experiment: Antibacterial activity against tet(K) tetracycline-resistant Staphylococcus aureus 158 assessed as bacterial growth inhibition by susceptibility testing assay; conditions: Staphylococcus aureus, 158; read-out: MIC
Staphylococcus aureus [3] = experiment: Antibacterial activity against methicillin-resistant, tet(M) tetracycline-resistant Staphylococcus aureus 161 assessed as bacterial growth inhibition by susceptibility testing assay; conditions: Staphylococcus aureus, 161; read-out: MIC; summary of the method: as §2
Streptococcus pneumoniae = experiment: Antibacterial activity against tet(M) tetracycline-resistant Streptococcus pneumoniae 160 assessed as bacterial growth inhibition by susceptibility testing assay; conditions: Streptococcus pneumoniae, 160; read-out: MIC
Escherichia coli [4] = experiment: Antibacterial activity against tet(A) tetracycline-resistant Escherichia coli 155 assessed as bacterial growth inhibition by susceptibility testing assay; conditions: Escherichia coli, 155; read-out: MIC; summary of the method: as §2
Staphylococcus aureus [5] = experiment: Antibacterial activity against Staphylococcus aureus 101 ATCC 29213 assessed as bacterial growth inhibition by susceptibility testing assay; conditions: Staphylococcus aureus, 101 ATCC 29213; read-out: MIC
Summary of the method: as §1, with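 “Broth microdilution MIC per CLSI in cation-adjusted Mueller Hinton broth, made fresh and held at 4 °C before testing. Medium” for “Medium”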

[6] = system: Stenotrophomonas maltophilia; experiment: Antibacterial activity against Stenotrophomonas maltophilia 256 assessed as bacterial growth inhibition by susceptibility testing assay; conditions: Stenotrophomonas maltophilia, 256; read-out: MIC; summary of the method: as §1
Proteus mirabilis = experiment: Antibacterial activity against Proteus mirabilis 385 assessed as bacterial growth inhibition by susceptibility testing assay; conditions: Proteus mirabilis, 385; read-out: MIC
Summary of the method: as §1, with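 “Broth microdilution MIC per CLSI in cation-adjusted Mueller Hinton broth, made fresh and held at 4 °C before testing. Medium” for “Medium”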

Enterococcus faecium = experiment: Antibacterial activity against tet(M) tetracycline-resistant Enterococcus faecium 404 assessed as bacterial growth inhibition by susceptibility testing assay; conditions: Enterococcus faecium, 404; read-out: MIC

## CN(C)[C@@H]1C(O)=C(C(N)=O)C(=O)[C@@]2(O)C(O)=C3C(=O)c4c(O)c5c(c(F)c4C[C@H]3C[C@@H]12)[C@H]1NCC[C@@]1(C)CN5
Burkholderia cenocepacia
  MIC: > 32 µg/mL
Pseudomonas aeruginosa
  MIC: 32 µg/mL (≈ 59 µM)
Enterococcus faecalis
  MIC: 4 µg/mL (≈ 7.37 µM)
Escherichia coli [1]
  MIC: 0.5 µg/mL (≈ 0.922 µM)
Enterobacter cloacae
  MIC: 16 µg/mL (≈ 29.5 µM)
Klebsiella pneumoniae
  MIC: 4 µg/mL (≈ 7.37 µM)
Acinetobacter baumannii
  MIC: > 32 µg/mL
Staphylococcus aureus [2]
  MIC: 1 µg/mL (≈ 1.84 µM)
Staphylococcus aureus [3]
  MIC: 16 µg/mL (≈ 29.5 µM)
Streptococcus pneumoniae
  MIC: 0.25 µg/mL (≈ 0.461 µM)
Escherichia coli [4]
  MIC: 16 µg/mL (≈ 29.5 µM)
Staphylococcus aureus [5]
  MIC: 4 µg/mL (≈ 7.37 µM)
[6]
  MIC: 32 µg/mL (≈ 59 µM)
Proteus mirabilis
  MIC: 4 µg/mL (≈ 7.37 µM)
Enterococcus faecium
  MIC: 1 µg/mL (≈ 1.84 µM)

## CC(=O)N(C)CCN1CCC2CNc3c(O)c4c(c(F)c3C21)C[C@H]1C[C@H]2[C@H](N(C)C)C(O)=C(C(N)=O)C(=O)[C@@]2(O)C(O)=C1C4=O (mixture of isomers)
Burkholderia cenocepacia
  MIC: > 32 µg/mL
Pseudomonas aeruginosa
  MIC: > 32 µg/mL
Enterococcus faecalis
  MIC: > 32 µg/mL
Escherichia coli [1]
  MIC: 8 µg/mL
Enterobacter cloacae
  MIC: > 32 µg/mL
Klebsiella pneumoniae
  MIC: > 32 µg/mL
Acinetobacter baumannii
  MIC: > 32 µg/mL
Staphylococcus aureus [2]
  MIC: 1 µg/mL
Staphylococcus aureus [3]
  MIC: > 32 µg/mL
Streptococcus pneumoniae
  MIC: 4 µg/mL
Escherichia coli [4]
  MIC: 32 µg/mL
Staphylococcus aureus [5]
  MIC: 4 µg/mL
[6]
  MIC: > 32 µg/mL
Proteus mirabilis
  MIC: > 32 µg/mL
Enterococcus faecium
  MIC: 32 µg/mL

## CCN1CC[C@H]2CNc3c(O)c4c(c(F)c3[C@H]21)C[C@H]1C[C@H]2[C@H](N(C)C)C(O)=C(C(N)=O)C(=O)[C@@]2(O)C(O)=C1C4=O
Burkholderia cenocepacia
  MIC: 16 µg/mL (≈ 28.7 µM)
Pseudomonas aeruginosa
  MIC: 8 µg/mL (≈ 14.4 µM)
Enterococcus faecalis
  MIC: 0.125 µg/mL (≈ 0.225 µM)
Escherichia coli [1]
  MIC: 0.0625 µg/mL (≈ 0.112 µM)
Enterobacter cloacae
  MIC: 0.5 µg/mL (≈ 0.898 µM)
Klebsiella pneumoniae
  MIC: 1 µg/mL (≈ 1.8 µM)
Acinetobacter baumannii
  MIC: 2 µg/mL (≈ 3.59 µM)
Staphylococcus aureus [2]
  MIC: 0.0625 µg/mL (≈ 0.112 µM)
Staphylococcus aureus [3]
  MIC: 0.5 µg/mL (≈ 0.898 µM)
Streptococcus pneumoniae
  MIC: ≤ 0.0156 µg/mL
Escherichia coli [4]
  MIC: 0.25 µg/mL (≈ 0.449 µM)
Staphylococcus aureus [5]
  MIC: 0.25 µg/mL (≈ 0.449 µM)
[6]
  MIC: 1 µg/mL (≈ 1.8 µM)
Proteus mirabilis
  MIC: 1 µg/mL (≈ 1.8 µM)
Enterococcus faecium
  MIC: 0.0625 µg/mL (≈ 0.112 µM)

## CCCN1CC[C@@]2(C)CNc3c(O)c4c(c(F)c3[C@@H]12)C[C@H]1C[C@H]2[C@H](N(C)C)C(O)=C(C(N)=O)C(=O)[C@@]2(O)C(O)=C1C4=O
Burkholderia cenocepacia
  MIC: > 32 µg/mL
Pseudomonas aeruginosa
  MIC: > 32 µg/mL
Enterococcus faecalis
  MIC: 8 µg/mL (≈ 13.7 µM)
Escherichia coli [1]
  MIC: 1 µg/mL (≈ 1.71 µM)
Enterobacter cloacae
  MIC: 16 µg/mL (≈ 27.4 µM)
Klebsiella pneumoniae
  MIC: 16 µg/mL (≈ 27.4 µM)
Acinetobacter baumannii
  MIC: 16 µg/mL (≈ 27.4 µM)
Staphylococcus aureus [2]
  MIC: 0.125 µg/mL (≈ 0.214 µM)
Staphylococcus aureus [3]
  MIC: 8 µg/mL (≈ 13.7 µM)
Streptococcus pneumoniae
  MIC: 0.5 µg/mL (≈ 0.855 µM)
Escherichia coli [4]
  MIC: 4 µg/mL (≈ 6.84 µM)
Staphylococcus aureus [5]
  MIC: 0.5 µg/mL (≈ 0.855 µM)
[6]
  MIC: 4 µg/mL (≈ 6.84 µM)
Proteus mirabilis
  MIC: 32 µg/mL (≈ 54.7 µM)
Enterococcus faecium
  MIC: 4 µg/mL (≈ 6.84 µM)

## CN(C)[C@@H]1C(O)=C(C(N)=O)C(=O)[C@@]2(O)C(O)=C3C(=O)c4c(O)c5c(c(OC(F)(F)F)c4C[C@H]3C[C@@H]12)[C@@H]1[C@H](CN5)CC2CCCN21 (stereo not given in full)
Burkholderia cenocepacia
  MIC: 32 µg/mL (≈ 50.4 µM)
Pseudomonas aeruginosa
  MIC: 8 µg/mL (≈ 12.6 µM)
Enterococcus faecalis
  MIC: 0.125 µg/mL (≈ 0.197 µM)
Escherichia coli [1]
  MIC: 0.0625 µg/mL (≈ 0.0985 µM)
Enterobacter cloacae
  MIC: 4 µg/mL (≈ 6.3 µM)
Klebsiella pneumoniae
  MIC: 2 µg/mL (≈ 3.15 µM)
Acinetobacter baumannii
  MIC: 16 µg/mL (≈ 25.2 µM)
Staphylococcus aureus [2]
  MIC: 0.0625 µg/mL (≈ 0.0985 µM)
Staphylococcus aureus [3]
  MIC: 1 µg/mL (≈ 1.58 µM)
Streptococcus pneumoniae
  MIC: ≤ 0.0156 µg/mL
Escherichia coli [4]
  MIC: 0.25 µg/mL (≈ 0.394 µM)
Staphylococcus aureus [5]
  MIC: 0.25 µg/mL (≈ 0.394 µM)
[6]
  MIC: 4 µg/mL (≈ 6.3 µM)
Proteus mirabilis
  MIC: 4 µg/mL (≈ 6.3 µM)
Enterococcus faecium
  MIC: 0.0625 µg/mL (≈ 0.0985 µM)

## CN(C)CCN1CC[C@H]2CNc3c(O)c4c(c(F)c3[C@H]21)C[C@H]1C[C@H]2[C@H](N(C)C)C(O)=C(C(N)=O)C(=O)[C@@]2(O)C(O)=C1C4=O
Burkholderia cenocepacia
  MIC: > 32 µg/mL
Pseudomonas aeruginosa
  MIC: > 32 µg/mL
Enterococcus faecalis
  MIC: 8 µg/mL (≈ 13.3 µM)
Escherichia coli [1]
  MIC: 8 µg/mL (≈ 13.3 µM)
Enterobacter cloacae
  MIC: > 32 µg/mL
Klebsiella pneumoniae
  MIC: 32 µg/mL (≈ 53.4 µM)
Acinetobacter baumannii
  MIC: > 32 µg/mL
Staphylococcus aureus [2]
  MIC: 1 µg/mL (≈ 1.67 µM)
Staphylococcus aureus [3]
  MIC: 16 µg/mL (≈ 26.7 µM)
Streptococcus pneumoniae
  MIC: 1 µg/mL (≈ 1.67 µM)
Escherichia coli [4]
  MIC: > 32 µg/mL
Staphylococcus aureus [5]
  MIC: 4 µg/mL (≈ 6.67 µM)
[6]
  MIC: > 32 µg/mL
Proteus mirabilis
  MIC: > 32 µg/mL
Enterococcus faecium
  MIC: 4 µg/mL (≈ 6.67 µM)

## CN(C)[C@@H]1C(O)=C(C(N)=O)C(=O)[C@@]2(O)C(O)=C3C(=O)c4c(O)c5c(c(F)c4C[C@H]3C[C@@H]12)[C@H]1N(C)CC[C@@]1(C)CN5
Burkholderia cenocepacia
  MIC: 32 µg/mL (≈ 57.5 µM)
Pseudomonas aeruginosa
  MIC: 32 µg/mL (≈ 57.5 µM)
Enterococcus faecalis
  MIC: 8 µg/mL (≈ 14.4 µM)
Escherichia coli [1]
  MIC: 0.25 µg/mL (≈ 0.449 µM)
Enterobacter cloacae
  MIC: 4 µg/mL (≈ 7.19 µM)
Klebsiella pneumoniae
  MIC: 4 µg/mL (≈ 7.19 µM)
Acinetobacter baumannii
  MIC: 8 µg/mL (≈ 14.4 µM)
Staphylococcus aureus [2]
  MIC: 0.125 µg/mL (≈ 0.225 µM)
Staphylococcus aureus [3]
  MIC: 8 µg/mL (≈ 14.4 µM)
Streptococcus pneumoniae
  MIC: 0.25 µg/mL (≈ 0.449 µM)
Escherichia coli [4]
  MIC: 2 µg/mL (≈ 3.59 µM)
Staphylococcus aureus [5]
  MIC: 0.5 µg/mL (≈ 0.898 µM)
[6]
  MIC: 2 µg/mL (≈ 3.59 µM)
Proteus mirabilis
  MIC: 8 µg/mL (≈ 14.4 µM)
Enterococcus faecium
  MIC: 4 µg/mL (≈ 7.19 µM)
